Screens deposited in PubChem BioAssay by Johns Hopkins Ion Channel Center.
Shown are actives, neighbours in structure and some others; about 3.5% of the full set was active somewhere.
RGS4 block: RGS4 inhibitors, primary screen, cell-based, HEK293 M3R inducible RGS4, calcium flux; Fluo-4 calcium flux; stronger effect = higher value; triggered by carbachol at its EC20; 310,000 tested, 0.45% active; B-score at 10 µM; AID 463165, 2010;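 active = B-score, a plate-corrected calcium signal, over three deviations above library mean, with baseline fluorescence within five deviations of library mean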;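 also: RGS4 expression induced by doxycycline in cells with stable M3 receptor; B-score is computed from the integrated fluorescence ratio over baseline after carbachol; higher B-score means a larger calcium signal and so more RGS4 inhibition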
Target sequence (P49798 whole entry, looked up): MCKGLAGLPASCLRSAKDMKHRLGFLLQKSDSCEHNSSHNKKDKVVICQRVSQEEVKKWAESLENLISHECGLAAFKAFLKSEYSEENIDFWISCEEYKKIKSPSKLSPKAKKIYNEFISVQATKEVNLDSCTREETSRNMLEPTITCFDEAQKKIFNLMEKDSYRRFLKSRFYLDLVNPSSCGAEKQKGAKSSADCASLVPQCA
MrgX1 antagonist: antagonists of human MrgX1 receptor, primary screen, HEK293 cells, Fluo-4 calcium flux | Mas-related G-protein coupled receptor member X1 (Homo sapiens), Q96LB2 | 310,000 tested, 1.3% active | B-score at 10 µM | AID 588676, 2011 | BAM8-22 antagonism; stronger effect = lower value;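 active = calcium-response B-score plate-corrected more than 3 library SD below zero, starting fluorescence within 5 deviations, no agonist response on first addition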;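 also: peak minus trough fluorescence over baseline after final BAM8-22 challenge near maximal dose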
Target sequence (Q96LB2 whole entry, looked up): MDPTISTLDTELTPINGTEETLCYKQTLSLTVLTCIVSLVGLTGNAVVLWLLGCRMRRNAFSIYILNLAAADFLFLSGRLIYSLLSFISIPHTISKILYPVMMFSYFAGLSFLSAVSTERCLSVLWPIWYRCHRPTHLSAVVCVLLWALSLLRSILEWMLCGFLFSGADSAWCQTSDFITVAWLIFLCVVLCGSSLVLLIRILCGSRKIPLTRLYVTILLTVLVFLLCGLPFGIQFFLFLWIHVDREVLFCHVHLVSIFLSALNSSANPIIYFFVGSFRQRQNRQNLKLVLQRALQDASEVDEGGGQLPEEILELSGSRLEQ
MrgX1 PAM: positive allosteric modulators of MrgX1, primary screen, HEK293 cells, Fluo-4 calcium flux; 310,000 tested, 0.63% active; AID 588675, 2011; FDSS; stronger effect = higher value; Mas-related G-protein coupled receptor member X1 (Homo sapiens), Q96LB2; B-score at 10 µM;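 active = plate-corrected calcium response at least 3 library SD above typical, normal starting fluorescence, not activating the receptor alone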;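 also: compound read alongside a low EC10 to EC30 dose of BAM8-22 agonist; peak minus trough fluorescence over baseline measured at the second addition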
MrgX1 ag: agonists of human MrgX1 receptor, primary screen, HEK293 cells, Fluo-4 calcium flux; Mas-related G-protein coupled receptor member X1 (Homo sapiens), Q96LB2; Fluo-4 calcium fluorescence, agonist mode; stronger effect = higher value; B-score at 10 µM; 310,000 tested, 0.44% active; AID 588627, 2011;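 active = calcium response B-score plate-corrected fluorescence ratio at least 3 library SD, with starting fluorescence B-score inside 5 SD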
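Test system: HEK293 cells stably expressing human MrgX1 receptor; Input: fifteen thousand cells per well; Dosing: compound delivered in addition one of three; Schedule: overnight seeding, then 1 h dark dye loading; Technique: Fluo-4 NW calcium fluorescence; Measure: B-scored fluorescence response ratio; Controls: positive and negative controls per plate.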
RGS4 act: RGS4 potentiators or activators, primary screen, cell-based, HEK293 M3R inducible RGS4, calcium flux | 310,000 tested, 0.92% active | carbachol calcium flux Fluo4; stronger effect = lower value | AID 463111, 2010 | B-score at 10 µM;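 active = B-score of the integrated calcium signal more than 4 SD below the library mean, with starting fluorescence not abnormally high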;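 also: negative B-score means reduced calcium response which marks RGS4 activation or potentiation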
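Material: Inducible-RGS4 HEK293 cells carrying M3 receptor; also added: carbachol at ECmax as muscarinic agonist stimulus; incubation: compound preincubation 20 min at room temperature before agonist; signal: Fluo4-AM (2 µM) calcium-flux fluorescence, kinetic read; measure: integrated calcium ratio converted to B score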
MrgX1 ag confirm: MrgX1 receptor agonists, duplicate retest, confirmation, HEK293 cells, Fluo-4 calcium flux; shares compounds with MrgX1 ag; Fluo-4 calcium fluorescence, FDSS; activation, % at 10 µM; 600 tested, 78% active; AID 602412, 2012;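 active = calcium signal rise, corrected for plate position, at least 3 library SD high, with starting brightness within 5 such deviations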
HEK293 Ca flux: nonspecific calcium signal in parental HEK293, confirmation, counter-screen for MrgX1 antagonist project, parental HEK293 cells, Fluo-4 calcium flux. fluorescence ratio F(max-min)/F0 at 10 µM. 4,000 tested, 2% active. Fluo-4 calcium fluorescence, FDSS. shares compounds with MrgX1 antagonist;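 active = duplicate-averaged calcium fluorescence ratio at least three times the standard deviation of buffer wells, a nonspecific response in parental cells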
HEK293 Ca counter: calcium response in parental HEK293 cells, primary screen, counter-screen for MrgX1 allosteric activator project, cell-based, Fluo-4 calcium flux, duplicate | shares compounds with MrgX1 antagonist | Fluo-4 fluorescence ratio; stronger effect = higher value | fluorescence ratio F(max-min)/F0 at 10 µM | 4,000 tested, 0.4% active;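 active = calcium fluorescence ratio, averaged over duplicates, at least 3 SD of the buffer-well ratio, meaning a nonspecific response in receptor-free cells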;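 also: untransfected parental HEK293 lacking MrgX1 used as counterscreen for MrgX1 allosteric activators; fluorescence change taken during the second addition on a kinetic imager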
HEK293 Ca cntr2: calcium response in parental HEK293 cells, primary screen, counter-screen for MrgX1 agonist project, cell-based, Fluo-4 calcium flux, duplicate, agonist mode. Fluo-4 calcium fluorescence (FDSS); stronger effect = higher value. fluorescence ratio F(max-min)/F0 at 10 µM. 4,000 tested, 8.7% active. shares compounds with MrgX1 antagonist. AID 624115, 2012;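 active = calcium fluorescence ratio at least three times the spread of buffer wells, meaning a non-specific response in parental cells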
* = called active by the depositor; i = inactive; . = no result shown.

SMILES | RGS4 block | MrgX1 antagonist | MrgX1 PAM | MrgX1 ag | RGS4 act | MrgX1 ag confirm | HEK293 Ca flux | HEK293 Ca counter | HEK293 Ca cntr2
COc1ccc(CCNc2cc(C)nc(N)n2)cc1OC | i | i | i | 44.6* | i | 241.8%* | i | i | i
COc1ccc(OC)c(NC(=O)c2[nH]c(C)c(C(C)=O)c2C)c1 | i | i | i | i | i | . | . | . | .
CCCCCN=C(N)N/N=C/c1c[nH]c2ccc(OC)cc12 | i | i | i | 74.8* | i | 487.7%* | i | i | 137*
CCCC(=O)C1=C(O)C(C(=O)OC)C(C)(C)CC1=Nc1ccccc1 (stereo not drawn) | i | i | i | i | i | . | . | . | .
CCn1c(-c2ccc(N(C)C)cc2)nc2ccccc21 | i | i | i | 30.5* | i | 87.2%* | i | i | i
Cn1nc(C(F)(F)F)c(-c2ccc(Br)cc2)c1NC(=O)c1cccnc1 | i | i | i | i | i | . | . | . | .
Cc1nc2nc(-c3ccco3)[nH]n2c(=O)c1Cc1ccccc1 | i | i | i | i | i | . | . | . | .
O=C(NCCNC(=O)c1ccccc1Cl)c1ccco1 | i | i | i | i | i | . | . | . | .
COC(=O)Nc1c(-c2ccccc2)nc2ccc(C)cn12 | i | i | i | i | i | . | . | . | .
CCc1cccc(NC(=O)C2CC2c2ccccc2)c1 (stereo not drawn) | i | i | i | i | i | . | . | . | .
O=C1Nc2ccccc2C(=O)C1(Cl)Cc1ccccc1 (stereo not drawn) | i | i | i | 32.4* | i | 199.1%* | i | i | i
O/C(=C\c1ccc2ccccc2n1)c1ccncc1 | i | i | i | 63.9* | i | 355.2%* | i | i | 127*
COc1ccccc1C(c1c(O)nc(SC)[nH]c1=O)c1c(O)nc(SC)[nH]c1=O | i | i | i | i | i | . | . | . | .
CCc1ccc(-n2c(=S)sc3c(=O)n(-c4ccccc4C)c(SCC(=O)O)nc32)cc1 | i | i | i | i | i | . | . | . | .
CC(C)CC(=O)Nc1nnc(SCC(=O)Nc2nccs2)s1 | i | i | i | i | i | . | . | . | .
O=S(=O)(Nc1c(O)ccc2ccccc12)c1ccc(F)cc1 | i | i | i | 40.2* | i | 81.0%* | i | i | i
N=C(N)SCCc1cccc(CCSC(=N)N)c1 | i | i | i | 40.2* | i | 180.6%* | i | i | i
Cn1c(=O)c2[nH]c(C3CCCC3)nc2n(C)c1=O | i | i | i | 36* | i | i | i | i | i
COc1ccc(/C=N/Nc2nc(-c3cccnc3)nc3ccccc23)c(OC)c1 | i | i | i | i | i | . | . | . | .
O=C(NC(NC(=S)Nc1ccc(Cl)c(Cl)c1)C(Cl)(Cl)Cl)c1ccco1 (stereo not drawn) | i | i | i | i | i | . | . | . | .
CCCc1cc(=O)oc2cc(C)cc(OCC(=O)Nc3cccnc3)c12 | i | i | i | i | i | . | . | . | .
O=C(COC(=O)c1ccco1)Nc1nc2ccc([N+](=O)[O-])cc2s1 | i | i | i | i | i | . | . | . | .
CCN1CCN(c2ccc(N3CCN(S(=O)(=O)c4cc([N+](=O)[O-])ccc4C)CC3)nn2)CC1 | i | i | i | i | i | . | . | . | .
COc1ccc(NC(=O)c2nnn(CC(=O)Nc3ccc4c(c3)OCO4)c2N)c(OC)c1 | i | i | i | i | i | . | . | . | .
O=C(NCCCN1CCCC(O)C1)c1cc(COc2ccc(F)cc2F)on1 (stereo not drawn) | i | i | i | i | i | . | . | . | .
SMILES | RGS4 block | MrgX1 antagonist | MrgX1 PAM | MrgX1 ag | RGS4 act | MrgX1 ag confirm | HEK293 Ca flux | HEK293 Ca counter | HEK293 Ca cntr2
COc1cc(C#N)ccc1OCC(=O)N1CCc2ccccc2C1 | i | i | i | 50.2* | i | i | i | i | i
Cc1c(-c2cc(Br)ccc2O)nc2cc3c(cc2c1C)OCO3 | i | i | i | i | i | . | . | . | .
CC1(c2ccccc2)CC(C)(C)N2C(=O)C(=O)c3cccc1c32 (stereo not drawn) | i | i | i | 28.8* | i | i | i | i | i
CCNC(=O)CN(c1ccc(F)cc1)S(=O)(=O)c1ccc2c(c1)OCCO2 | i | i | i | i | i | . | . | . | .
CCCOCc1ccc(O)c2ncccc12 | i | i | i | i | i | . | . | . | .
CN(C)c1ccc(/C=C/c2nc3ccccc3c(=O)[nH]2)cc1 | i | i | i | 26.7* | -7.05* | i | i | i | 55.2*
O=C(Nc1nnc(-c2ccccc2Cl)o1)c1nc2ccccc2s1 | i | i | i | 103* | i | 432.5%* | i | i | 84*
O=S(=O)(Nc1cccc(-c2ccc3nncn3n2)c1)c1cccc(F)c1 | i | i | i | 36.7* | i | 177.0%* | i | i | i
CS(=O)(=O)c1nc(-c2ccccc2)cc(C(F)(F)F)n1 | i | i | i | 37.6* | i | 183.6%* | i | i | i
CCc1ccc(CN2CCC(Oc3ccc(C(=O)N4CCCC4)cc3)CC2)cc1 | i | i | i | i | i | . | . | . | .
CC(C)n1c(-c2ccc(N(C)C)cc2)nc2ccccc21 | . | i | i | 30.5* | . | 162.2%* | i | i | i
O=C(c1nc2ccccc2s1)N1CCN(c2ccccn2)CC1 | . | i | i | i | . | . | . | . | .
Cc1ccc(-c2n[nH]c(Cc3ccccc3)n2)cc1 | i | i | i | 28.5* | i | 96.8%* | i | i | i
